Activity calls are given as the source filed them. The rule behind the calls is not given here.
Key:
[1] = Inhibition of gamma-secretase in CHO-APP cells assessed as amyloid beta-42 production using APP as substrate; type: cell-based; conditions: Cricetulus griseus
[2] = tested on: HeLa; assay: Binding affinity to SPP in human HeLa cell membrane at 20 nM after 1 hr by photo-affinity based Western blot analysis; type: cell membranes
Procedure, shortened: (§1)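 HeLa membranes (800 μg in 1.2 mL PBS) incubated 1 h at 37 °C with probe at 20 nM, with or without 1 μM competitor GSI. Photoirradiated at ~350 nm for 30 min at 4 °C, then pelleted. Click with biotin-azide (0.1 mM), TCEP 1.0 mM, CuSO4 1.0 mM, TBTA 0.1 mM, 1 h at room temperature. Solubilized in RIPA, streptavidin pull-down, SDS-PAGE, Western blot with PS1-NTF, PS1-CTF or SPP antibodies.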

[3] = molecular target: Presenilin-1 (Homo sapiens) (UniProt P49768); assay: Binding affinity to PS1 Carboxy-terminal fragment in human HeLa cell membrane at 20 nM by photo-affinity in-gel fluorescence method; type: cell membranes
Procedure, shortened: (§2)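 HeLa membranes photolabeled with probe at 20 nM, with or without 1 μM competitor GSI L458, then ~350 nm irradiation. Click reaction with TAMRA-azide, then acetone precipitation to remove excess reagent. Resolubilized in loading buffer, separated by SDS-PAGE, and scanned for in-gel fluorescence of PS1-NTF and PS1-CTF bands. Coomassie staining confirmed equal loading.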

[4] = molecular target: Presenilin-1 (Homo sapiens) (UniProt P49768); assay: Binding affinity to PS1 N-terminal fragment in human HeLa cell membrane at 20 nM after 1 hr by photo-affinity based Western blot analysis; type: cell membranes; procedure, shortened: as §1
[5] = molecular target: Presenilin-1 (Homo sapiens) (UniProt P49768); assay: Binding affinity to PS1 Carboxy-terminal fragment in human HeLa cell membrane at 20 nM by photo-affinity in-gel fluorescence method in presence of GSI L458; type: cell membranes; procedure, shortened: as §2
[6] = molecular target: Presenilin-1 (Homo sapiens) (UniProt P49768); assay: Binding affinity to PS1 Carboxy-terminal fragment in human HeLa cell membrane at 20 nM after 1 hr by photo-affinity based Western blot analysis; type: cell membranes; procedure, shortened: as §1
[7] = molecular target: Presenilin-1 (Homo sapiens) (UniProt P49768); assay: Binding affinity to PS1 N-terminal fragment in human HeLa cell membrane at 20 nM by photo-affinity in-gel fluorescence method in presence of GSI L458; type: cell membranes; procedure, shortened: as §2
[8] = molecular target: Presenilin-1 (Homo sapiens) (UniProt P49768); assay: Binding affinity to PS1 N-terminal fragment in human HeLa cell membrane at 20 nM by photo-affinity in-gel fluorescence method; type: cell membranes; procedure, shortened: as §2
[9] = molecular target: Presenilin-1 (Homo sapiens) (UniProt P49768); assay: Binding affinity to PS1 N-terminal fragment in human HeLa cell membrane at 20 nM after 1 hr by photo-affinity-based Western blot analysis in presence of GSI L458; type: cell membranes; procedure, shortened: as §1

Row | SMILES | IC50 [1] | Activity [2] | Activity [3] | Activity [4] | Activity [5] | Activity [6] | Activity [7] | Activity [8] | Activity [9]
1 | CC(C)C[C@H](NC(=O)[C@H](Cc1ccccc1)C[C@@H](O)[C@H](Cc1ccccc1)NC(=O)OC(C)(C)C)C(=O)N[C@@H](Cc1ccccc1)C(N)=O | 36 nM |  |  |  |  |  |  |  | 
2 | C#CCCCCNC(=O)[C@H](Cc1ccc(C(=O)c2ccccc2)cc1)NC(=O)[C@H](CC(C)C)NC(=O)[C@H](Cc1ccccc1)C[C@@H](O)[C@H](Cc1ccccc1)NC(=O)OC(C)(C)C | 4 nM | Active | Active | inactive | inactive | Active | inactive | inactive | 
3 | CC(C)C[C@H](NC(=O)[C@H](Cc1ccccc1)C[C@@H](O)[C@H](Cc1ccccc1)NC(=O)c1ccc(C(=O)c2ccccc2)cc1)C(=O)N[C@@H](Cc1ccccc1)C(=O)NCCCCCNC(=O)CCCC[C@@H]1SC[C@@H]2NC(=O)N[C@@H]21 | 817 nM |  |  | Active |  |  |  |  | inactive
4 | C#CCCCCNC(=O)[C@H](Cc1ccccc1)NC(=O)[C@H](CC(C)C)NC(=O)[C@H](Cc1ccccc1)C[C@@H](O)[C@H](Cc1ccccc1)NC(=O)c1ccc(C(=O)c2ccccc2)cc1 | 1000 nM | inactive | inactive | Active | inactive | inactive | inactive | Active | inactive
5 | CC(C)C[C@H](NC(=O)[C@H](Cc1ccccc1)C[C@@H](O)[C@H](Cc1ccccc1)NC(=O)OC(C)(C)C)C(=O)N[C@@H](Cc1ccc(C(=O)c2ccccc2)cc1)C(=O)NCCCCCNC(=O)CCCC[C@@H]1SC[C@@H]2NC(=O)N[C@@H]21 | 30 nM |  |  |  |  |  |  |  | 
